Activity calls are given as the source filed them. The calls are words filed in the database; no cut-off is given here.
How the values were obtained:
[1] = Displacement of [125I]TZDM from amyloid beta (1 to 40) aggregates after 2 hrs by gamma counting
How it was run: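 Competition binding against [125I]TZDM as radiolabeled standard, using Aβ1–40 aggregates; run in triplicate, results as mean ± SD.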

[2] = Binding affinity to amyloid beta fibrils
How it was run: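 Competitive binding to Aβ1–40 aggregates, with [125I]TZDM as the radiolabeled reference ligand displaced by unlabeled test compound. Run in triplicate and reported as mean ± SD.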

[3] = organism: Mus musculus; assay: Binding affinity to beta-amyloid plaque in APP/PS1 transgenic mouse C57 brain after 20 mins by autoradiography; type: tissue-based; settings: tested as the 125I-labelled form
How it was run: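 In vitro autoradiography of brain sections from AD model mice (C57, APP/PS1), labeled with the 125I-iodinated tracer.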

[4] = organism: Mus musculus; assay: Binding affinity to beta-amyloid plaque in APP/PS1 transgenic mouse C57 brain after 20 mins by fluorescent staining with thioflavin-S; type: tissue-based; settings: tested as the 125I-labelled form

COc1ccc(/C=C/C(=O)n2ccc3cc(Br)ccc32)cc1
Ki [1]: 25.4 nM

COc1ccc(/C=C/C(=O)n2ccc3cc(F)ccc32)cc1
Ki [1]: 32.4 nM

COc1ccc2cc([C@H](C)C(=O)O)ccc2c1 [NAPROXEN]
Ki [2]: 5.7 nM

O=C(/C=C/c1ccccc1)n1ccc2cc(I)ccc21
Ki [1]: 8.4 nM | Activity [3]: Active | Activity [4]: Active

COc1ccc(/C=C/C(=O)n2ccc3cc(I)ccc32)cc1
Ki [1]: 10.2 nM

O=C(/C=C/c1ccccc1)n1ccc2cc(O)ccc21
Ki [1]: 21.6 nM

COc1ccc(/C=C/C(=O)n2ccc3cc(Cl)ccc32)cc1
Ki [1]: 18.1 nM

CC(C)Cc1ccc([C@@H](C)C(=O)O)cc1 [(R)-IBUPROPHEN]
Ki [2]: 11.3 nM

O=C(/C=C/c1ccccc1)n1ccc2cc(Cl)ccc21
Ki [1]: 36.4 nM

Cc1ccc2c(ccn2C(=O)/C=C/c2ccccc2)c1
Ki [1]: 128 nM

From ChEMBL document CHEMBL1828568, “Novel imaging agents for β-amyloid plaque based on the N-benzoylindole core” (Bioorg Med Chem Lett, 2011)
